Screening results as filed in PubChem.
Pf Dd2 growth: P. falciparum Dd2 growth inhibition. SYBR Green, 72 h; stronger effect = lower value. activity change, % at 10 µM. actives 2.3% (n = 94,000). AID 1159554; in the data active = activity change below about -80%; inconclusive = no clear call, values can overlap the other calls
KDM4C inh: KDM4C (human) demethylase inhibition; Q9H3R0; AID 720574; GST-KDM4C 2-372, H3K9me3 peptide, LANCE TR-FRET; inhibition, % at 12.5 µM; actives 0.15% (n = 96,000);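 active = mean replicate inhibition above about 25%, with at least 55% of replicates also reaching it, limit read from the data, passing the limit was not always enough; inconclusive = only one of those two conditions met; inactive = neither condition met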
Target sequence (Q9H3R0 2-372 limits assumed): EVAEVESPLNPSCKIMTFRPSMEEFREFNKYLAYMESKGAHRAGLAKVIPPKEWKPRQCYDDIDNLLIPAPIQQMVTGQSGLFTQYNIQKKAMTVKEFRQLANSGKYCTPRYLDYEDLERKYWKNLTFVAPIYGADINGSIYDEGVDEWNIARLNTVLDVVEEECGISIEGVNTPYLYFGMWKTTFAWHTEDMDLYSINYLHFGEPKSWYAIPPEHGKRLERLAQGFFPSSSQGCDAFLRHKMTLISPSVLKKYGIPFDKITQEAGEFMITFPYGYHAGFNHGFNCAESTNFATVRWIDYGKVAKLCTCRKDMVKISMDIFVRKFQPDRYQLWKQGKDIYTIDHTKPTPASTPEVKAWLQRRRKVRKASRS
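Compound: one test concentration per compound; Material: GST-GASC-1 enzyme fragment 2-372; Amount: GASC-1 enzyme at 10 nM final in reaction; Also added: H3K9me3 peptide substrate, Fe(II), 2-oxoglutarate; Technique: LANCE TR-FRET; Times: 30 min demethylation and 1 h detection at room temperature.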
T cruzi growth-1: T. cruzi proliferation inhibition; inhibition, % at 8.34 µM; T. cruzi beta-gal in NIH3T3, GalScreen luminescence, 90 h; actives 5.9% (n = 77,000); AID 624255;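 active = mean inhibition above about 93%, with at least 55% of replicates each passing it, limit read from the data, passing the limit was not always enough; inconclusive = only one of those two conditions holds; inactive = neither condition holds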
IDH1 R132H inh: inhibitors of human IDH1 R132H. inhibition, % at 10 µM. actives 0.18% (n = 70,000). O75874. IDH1 R132H reductase, diaphorase/resazurin fluorescence, 60 min; in the data active = inhibition above about 34%; inconclusive = no clear call, values can overlap the other calls; inactive = below about 11%
Target sequence (O75874 whole entry R132H): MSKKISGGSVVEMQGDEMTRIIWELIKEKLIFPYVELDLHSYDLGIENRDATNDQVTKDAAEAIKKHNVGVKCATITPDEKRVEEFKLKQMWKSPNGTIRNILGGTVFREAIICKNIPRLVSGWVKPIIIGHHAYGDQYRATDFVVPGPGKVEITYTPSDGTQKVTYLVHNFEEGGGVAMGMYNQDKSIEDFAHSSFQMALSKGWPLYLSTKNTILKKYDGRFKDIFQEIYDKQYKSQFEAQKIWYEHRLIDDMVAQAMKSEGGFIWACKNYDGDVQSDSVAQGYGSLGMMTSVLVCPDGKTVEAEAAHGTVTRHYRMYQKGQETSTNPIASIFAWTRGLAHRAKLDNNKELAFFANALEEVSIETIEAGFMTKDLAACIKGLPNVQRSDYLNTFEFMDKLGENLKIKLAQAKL
T cruzi growth-2: inhibitors of T. cruzi proliferation | T. cruzi beta-gal in NIH3T3, GalScreen luminescence, 90 h | actives 72% (n = 5,600) | AID 651739 | inhibition, % at 8.35 µM | shares compounds with T cruzi growth-1;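 active = mean replicate inhibition above about 95% and at least 55% of replicates individually reaching it, limit read from the data; inconclusive = only one of the two criteria is met; inactive = neither criterion is met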
T cruzi growth-3: Trypanosoma cruzi proliferation inhibition | T. cruzi beta-gal in NIH3T3, GalScreen luminescence, 90 h | actives 21% (n = 5,600) | shares compounds with T cruzi growth-1 | inhibition, % at 2.09 µM | AID 651740;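 active = mean inhibition above about 95%, with at least 55% of replicates also reaching it, limit read from the data; inconclusive = meets just one of the two conditions; inactive = meets neither condition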
3T3 cytotox: kills mouse NIH/3T3 fibroblasts | shares compounds with T cruzi growth-1 | NIH/3T3 viability, CellTiter-Glo ATP luminescence, 90 h | cytotoxicity (signal decrease), % at 8.35 µM | actives 14% (n = 5,600);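 active = mean signal decrease across replicates above about 35% based on untreated-well scatter, with enough replicates individually passing, limit read from the data; inconclusive = no rule stated though some were filed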
3T3 cytotox 2: cytotoxicity in mouse NIH/3T3 fibroblasts. shares compounds with T cruzi growth-1. NIH/3T3 viability, CellTiter-Glo ATP luminescence, 90 h. inhibition, % at 24.9 µM. actives 56% (n = 5,600);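 active = mean loss of cell viability signal at or above a set limit, and enough replicates individually reaching it; inconclusive = meets only the mean limit or only the replicate share; inactive = meets neither condition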
Of the large screens only hits and unclear results are named; the others gave an inactive call (follow-up assays come after a bar, where shown). An excerpt weighted towards active compounds, which were near 5.8% of everything screened.

CCc1cnc(N2[C@@H](C#N)[C@@H](c3ccc(C4=CCCCC4)cc3)[C@@H]2CO)s1	T cruzi growth-1 99.6 (no result: IDH1 R132H inh) | T cruzi growth-2 96.3 | T cruzi growth-3 inactive | 3T3 cytotox inconclusive | 3T3 cytotox 2 59.7
C[C@@H]1CN([C@@H](C)CO)S(=O)(=O)c2ccc(/C=C/c3ccccc3)cc2O[C@H]1CN(C)C(=O)c1ccccc1	T cruzi growth-1 127 | T cruzi growth-2 110 | T cruzi growth-3 inactive | 3T3 cytotox 55 | 3T3 cytotox 2 85
O=C(c1cccc(F)c1)N1CCCCN2[C@H](CO)[C@H](c3ccc(-c4ccc(F)cc4)cc3)[C@@H]2C1	T cruzi growth-1 111 (no result: KDM4C inh, IDH1 R132H inh) | T cruzi growth-2 110 | T cruzi growth-3 95 | 3T3 cytotox inactive | 3T3 cytotox 2 65
CCCC(=O)c1ccc(OCc2nc3ccccc3[nH]2)cc1	none (no result: Pf Dd2 growth, KDM4C inh, T cruzi growth-1)
O=C(c1cccc(F)c1)N1CCCCN2[C@H](CO)[C@@H](c3ccc(-c4ccc(F)cc4)cc3)[C@@H]2C1	T cruzi growth-1 104 (no result: KDM4C inh, IDH1 R132H inh) | T cruzi growth-2 105 | T cruzi growth-3 inconclusive | 3T3 cytotox inactive | 3T3 cytotox 2 106
O=C1C(=O)N(Cc2ccco2)C(c2ccc(Cl)cc2)C1C(=O)c1cc2ccccc2o1 (stereo unspecified)	none (no result: Pf Dd2 growth, KDM4C inh, T cruzi growth-1)
Nc1cc(N)nc(SCC(=O)N2CCN(c3ccc(Cl)cc3)CC2)n1	none (no result: Pf Dd2 growth, KDM4C inh, T cruzi growth-1)
O=S(=O)(c1cccs1)N1CCCCN2[C@H](C1)[C@@H](c1ccc(Br)cc1)[C@@H]2CO	T cruzi growth-1 103 (no result: IDH1 R132H inh) | T cruzi growth-2 104 | T cruzi growth-3 inactive | 3T3 cytotox inconclusive | 3T3 cytotox 2 inactive
Cc1ccc(S(=O)(=O)N(C)C[C@H]2OCCCC[C@H](C)Oc3ccc(NS(=O)(=O)c4ccc(Cl)cc4)cc3C(=O)N([C@@H](C)CO)C[C@H]2C)cc1	T cruzi growth-1 inconclusive | T cruzi growth-2 104 | T cruzi growth-3 108 | 3T3 cytotox inactive | 3T3 cytotox 2 inactive
COc1cc2c(cc1NC(=O)C(C)Oc1ccccc1C)oc1ccccc12 (stereo unspecified)	none (no result: Pf Dd2 growth, KDM4C inh, T cruzi growth-1)
C[C@@H]1CN([C@@H](C)CO)C(=O)c2cc(NC(=O)c3ccccc3)ccc2O[C@@H](C)CCCCO[C@@H]1CN(C)Cc1ccccc1	none (no result: IDH1 R132H inh)
C[C@H]1CN([C@@H](C)CO)S(=O)(=O)c2ccc(Br)cc2O[C@@H]1CN(C)Cc1ccncc1	T cruzi growth-1 99 | T cruzi growth-2 96 | T cruzi growth-3 inactive | 3T3 cytotox inactive | 3T3 cytotox 2 inactive
CC(C)CC#Cc1ccc2c(c1)O[C@@H](CN(C)C(=O)Nc1ccccc1F)[C@H](C)CN([C@@H](C)CO)S2(=O)=O	T cruzi growth-1 108 | T cruzi growth-2 108 | T cruzi growth-3 inactive | 3T3 cytotox inactive | 3T3 cytotox 2 101
O=C(Cn1cnc2ccccc2c1=O)Nc1cccc(C(=O)c2ccccc2)c1	none (no result: Pf Dd2 growth, KDM4C inh, T cruzi growth-1)
Cc1ccc(N(C(C)C(=O)Nc2cc(Cl)cc(Cl)c2)S(C)(=O)=O)cc1C (stereo unspecified)	none (no result: Pf Dd2 growth, KDM4C inh, T cruzi growth-1)
C[C@H](CO)N1C[C@H](C)[C@@H](CN(C)C(=O)Nc2ccc(C(F)(F)F)cc2)OCCCC[C@H](C)Oc2ccc(NC(=O)c3ccccc3)cc2C1=O	T cruzi growth-1 101.1 (no result: IDH1 R132H inh) | T cruzi growth-2 109.9 | T cruzi growth-3 113.3 | 3T3 cytotox 36.3 | 3T3 cytotox 2 52.4
CC(C)CC#Cc1cnc2c(c1)C(=O)N([C@H](C)CO)C[C@@H](C)[C@@H](CN(C)S(=O)(=O)c1ccccc1)O2	none
C[C@@H]1CN([C@H](C)CO)C(=O)c2cc(NC(=O)c3ccccc3)ccc2O[C@@H](C)CCCCO[C@@H]1CN(C)Cc1ccncc1	none
COc1ccccc1NC(=O)C1=C(C)NC(SCC(N)=O)=C(C#N)C1c1ccccc1 (stereo unspecified)	none (no result: Pf Dd2 growth, KDM4C inh, T cruzi growth-1)
C[C@@H]1CN([C@@H](C)CO)C(=O)c2cc(NC(=O)C3CCCCC3)ccc2O[C@@H]1CN(C)Cc1ccc(C(F)(F)F)cc1	T cruzi growth-1 72 | T cruzi growth-2 inactive | T cruzi growth-3 inactive | 3T3 cytotox inactive | 3T3 cytotox 2 31
C[C@@H]1CCCCO[C@@H](CN(C)Cc2ccccc2)[C@@H](C)CN([C@@H](C)CO)C(=O)c2cc(NC(=O)Nc3ccc(C(F)(F)F)cc3)ccc2O1	none
Cc1ccccc1NC(=O)COc1ccc(C)c([N+](=O)[O-])c1	none (no result: Pf Dd2 growth, KDM4C inh, T cruzi growth-1)
O=C(CN1CCOCC1)Nc1ccccc1[N+](=O)[O-]	none (no result: Pf Dd2 growth, KDM4C inh, T cruzi growth-1)
COc1ccc(-c2nc3ccccc3s2)cc1NC(=O)COc1cc(C)ccc1C(C)C	none (no result: Pf Dd2 growth, KDM4C inh, T cruzi growth-1)
Cc1ccc(-c2ccc3c(c2)O[C@@H](CN(C)S(C)(=O)=O)[C@H](C)CN([C@H](C)CO)S3(=O)=O)cc1	T cruzi growth-1 102.3 | T cruzi growth-2 inactive | T cruzi growth-3 inactive | 3T3 cytotox inactive | 3T3 cytotox 2 72.1
CCCC#Cc1ccc2c(c1)O[C@@H](CN(C)CCC)[C@H](C)CN([C@@H](C)CO)S2(=O)=O	T cruzi growth-1 99 | T cruzi growth-2 101 | T cruzi growth-3 inactive | 3T3 cytotox 39 | 3T3 cytotox 2 104
COCC#Cc1ccc2c(c1)O[C@@H](CN(C)C(=O)c1ccccc1F)[C@@H](C)CN([C@@H](C)CO)S2(=O)=O	none
Cc1ccc(S(=O)(=O)Nc2ccc3c(c2)C(=O)N([C@H](C)CO)C[C@H](C)[C@H](CN(C)Cc2ccc(C(F)(F)F)cc2)O3)cc1	T cruzi growth-1 97 | T cruzi growth-2 98 | T cruzi growth-3 inactive | 3T3 cytotox inactive | 3T3 cytotox 2 103
O=C(c1cccc(F)c1)N1CCCCN2[C@@H](CO)[C@H](c3ccc(-c4ccncc4)cc3)[C@@H]2C1	T cruzi growth-1 109.2 (no result: IDH1 R132H inh) | T cruzi growth-2 101.4 | T cruzi growth-3 inactive | 3T3 cytotox inactive | 3T3 cytotox 2 46.5
COc1ccc(S(=O)(=O)N(C)C[C@H]2OCCCC[C@H](C)Oc3ccc(NC(=O)Nc4ccc(F)cc4)cc3C(=O)N([C@H](C)CO)C[C@@H]2C)cc1	T cruzi growth-1 inconclusive (no result: IDH1 R132H inh) | T cruzi growth-2 105 | T cruzi growth-3 inactive | 3T3 cytotox inactive | 3T3 cytotox 2 inactive
